In ChEMBL document CHEMBL5724801, “EUbOPEN Chemogenomics Library - Multiplex” (2024):
Values joined by “and” are separate entries in the source; they are usually repeats but may differ in a detail not shown here. Equal entries are not always repeated.

Test system: U2OS
Assay: Multiplex assay against U2OS
Format: toxicity, cell-based
Details: human
Method in brief: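 Live cells were stained at seeding with Hoechst33342, BioTracker Green Microtubule Cytoskeleton Dye, MitoTracker Red and Annexin V Alexa Fluor 680. Following compound addition, they were imaged on a CQ1 microscope at 37°C and 5% CO2 and gated by CellPathfinder machine learning into Hoechst high-intensity objects or normal cells, with normal cells split into healthy, pyknosed or fragmented nuclei and pyknosed cells into mitotic or apoptotic. Tubulin, mitochondrial-mass and membrane-permeability phenotypes are per cents of healthy-nucleus cells.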

[1] = 12 h, 1 µM, compound concentration 1 uM
[2] = 12 h, 10 µM, compound concentration 10 uM
[3] = 24 h, 1 µM, compound concentration 1 uM
[4] = 24 h, 10 µM, compound concentration 10 uM
[5] = 48 h, 1 µM, compound concentration 1 uM
[6] = 48 h, 10 µM, compound concentration 10 uM

SMILES: Cc1c(CC(=O)O)c2cccnc2n1Cc1ccc(S(C)(=O)=O)cc1C(F)(F)F [FEVIPIPRANT]
- Population Apoptotic (%) [1]: 80% and 50%
- Population Fragmented Nuclei (%) [1]: 25% and 22%
- Population Healthy Nuclei (%) [1]: 64% and 72%
- Population Hoechst High Intensity Objects (%) [1]: 1%
- Population Membrane Permeable-Phenotype (%) [1]: 2% and 8%
- Population Mitochondria Different-Phenotype (%) [1]: 2% and 1%
- Population Mitotic Cells (%) [1]: 19% and 50%
- Population Normal (%) [1]: 98%
- Population Pyknosed Nuclei (%) [1]: 9% and 5%
- Population Tubulin-Different-Phenotype (%) [1]: 0% and 9%
- Total Cell Count [1]: 224 and 118
- Population Apoptotic (%) [2]: 90% and 100%
- Population Fragmented Nuclei (%) [2]: 27% and 22%
- Population Healthy Nuclei (%) [2]: 65% and 73%
- Population Hoechst High Intensity Objects (%) [2]: 2% and 0%
- Population Membrane Permeable-Phenotype (%) [2]: 3% and 8%
- Population Mitochondria Different-Phenotype (%) [2]: 0% and 3%
- Population Mitotic Cells (%) [2]: 9% and 0%
- Population Normal (%) [2]: 97% and 99%
- Population Pyknosed Nuclei (%) [2]: 7% and 3%
- Population Tubulin-Different-Phenotype (%) [2]: 1% and 4%
- Total Cell Count [2]: 287 and 116
- Population Apoptotic (%) [3]: 80% and 66%
- Population Fragmented Nuclei (%) [3]: 20% and 17%
- Population Healthy Nuclei (%) [3]: 71% and 74%
- Population Hoechst High Intensity Objects (%) [3]: 2% and 0%
- Population Membrane Permeable-Phenotype (%) [3]: 1% and 9%
- Population Mitochondria Different-Phenotype (%) [3]: 3% and 0%
- Population Mitotic Cells (%) [3]: 20% and 33%
- Population Normal (%) [3]: 97% and 100%
- Population Pyknosed Nuclei (%) [3]: 8%
- Population Tubulin-Different-Phenotype (%) [3]: 1% and 10%
- Total Cell Count [3]: 256 and 145
- Population Apoptotic (%) [4]: 96% and 100%
- Population Fragmented Nuclei (%) [4]: 20% and 12%
- Population Healthy Nuclei (%) [4]: 70% and 78%
- Population Hoechst High Intensity Objects (%) [4]: 0% and 1%
- Population Membrane Permeable-Phenotype (%) [4]: 5% and 8%
- Population Mitochondria Different-Phenotype (%) [4]: 3% and 2%
- Population Mitotic Cells (%) [4]: 3% and 0%
- Population Normal (%) [4]: 99% and 98%
- Population Pyknosed Nuclei (%) [4]: 8%
- Population Tubulin-Different-Phenotype (%) [4]: 3%
- Total Cell Count [4]: 326 and 119
- Population Apoptotic (%) [5]: 65% and 90%
- Population Fragmented Nuclei (%) [5]: 18% and 20%
- Population Healthy Nuclei (%) [5]: 71% and 67%
- Population Hoechst High Intensity Objects (%) [5]: 2%
- Population Membrane Permeable-Phenotype (%) [5]: 4% and 8%
- Population Mitochondria Different-Phenotype (%) [5]: 3% and 5%
- Population Normal (%) [5]: 97%
- Population Pyknosed Nuclei (%) [5]: 10% and 12%
- Population Tubulin-Different-Phenotype (%) [5]: 2% and 9%
- Total Cell Count [5]: 379 and 187
- Population Apoptotic (%) [6]: 91% and 100%
- Population Fragmented Nuclei (%) [6]: 17% and 15%
- Population Healthy Nuclei (%) [6]: 73% and 76%
- Population Hoechst High Intensity Objects (%) [6]: 1% and 3%
- Population Membrane Permeable-Phenotype (%) [6]: 4% and 5%
- Population Mitochondria Different-Phenotype (%) [6]: 3% and 1%
- Population Mitotic Cells (%) [6]: 8% and 0%
- Population Normal (%) [6]: 98% and 96%
- Population Pyknosed Nuclei (%) [6]: 8%
- Population Tubulin-Different-Phenotype (%) [6]: 3%
- Total Cell Count [6]: 408 and 158

SMILES: COc1ccc2[nH]c(I)c(CCNC(C)=O)c2c1 [IODOMELATONIN]
- Population Apoptotic (%) [1]: 68% and 37%
- Population Fragmented Nuclei (%) [1]: 19% and 11%
- Population Healthy Nuclei (%) [1]: 74% and 83%
- Population Hoechst High Intensity Objects (%) [1]: 2% and 0%
- Population Membrane Permeable-Phenotype (%) [1]: 4% and 5%
- Population Mitochondria Different-Phenotype (%) [1]: 3% and 1%
- Population Mitotic Cells (%) [1]: 31% and 62%
- Population Normal (%) [1]: 97% and 99%
- Population Pyknosed Nuclei (%) [1]: 5%
- Population Tubulin-Different-Phenotype (%) [1]: 1% and 2%
- Total Cell Count [1]: 282 and 156
- Population Apoptotic (%) [2]: 77% and 80%
- Population Fragmented Nuclei (%) [2]: 25% and 41%
- Population Healthy Nuclei (%) [2]: 64% and 54%
- Population Hoechst High Intensity Objects (%) [2]: 3% and 0%
- Population Membrane Permeable-Phenotype (%) [2]: 2% and 10%
- Population Mitochondria Different-Phenotype (%) [2]: 1% and 6%
- Population Mitotic Cells (%) [2]: 22% and 20%
- Population Normal (%) [2]: 96% and 99%
- Population Pyknosed Nuclei (%) [2]: 9% and 3%
- Population Tubulin-Different-Phenotype (%) [2]: 1% and 2%
- Total Cell Count [2]: 231 and 134
- Population Apoptotic (%) [3]: 86% and 80%
- Population Fragmented Nuclei (%) [3]: 16% and 15%
- Population Healthy Nuclei (%) [3]: 75% and 78%
- Population Hoechst High Intensity Objects (%) [3]: 1%
- Population Membrane Permeable-Phenotype (%) [3]: 3% and 8%
- Population Mitochondria Different-Phenotype (%) [3]: 1% and 0%
- Population Mitotic Cells (%) [3]: 13% and 20%
- Population Normal (%) [3]: 98%
- Population Pyknosed Nuclei (%) [3]: 8% and 5%
- Population Tubulin-Different-Phenotype (%) [3]: 2%
- Total Cell Count [3]: 354 and 179
- Population Apoptotic (%) [4]: 95% and 88%
- Population Fragmented Nuclei (%) [4]: 25% and 34%
- Population Healthy Nuclei (%) [4]: 66% and 59%
- Population Hoechst High Intensity Objects (%) [4]: 1%
- Population Membrane Permeable-Phenotype (%) [4]: 4% and 7%
- Population Mitochondria Different-Phenotype (%) [4]: 1% and 5%
- Population Mitotic Cells (%) [4]: 4% and 11%
- Population Normal (%) [4]: 98%
- Population Pyknosed Nuclei (%) [4]: 8% and 5%
- Population Tubulin-Different-Phenotype (%) [4]: 1% and 2%
- Total Cell Count [4]: 273 and 153
- Population Apoptotic (%) [5]: 92% and 86%
- Population Fragmented Nuclei (%) [5]: 12% and 13%
- Population Healthy Nuclei (%) [5]: 79% and 81%
- Population Hoechst High Intensity Objects (%) [5]: 1%
- Population Membrane Permeable-Phenotype (%) [5]: 5% and 4%
- Population Mitochondria Different-Phenotype (%) [5]: 2%
- Population Mitotic Cells (%) [5]: 7% and 13%
- Population Normal (%) [5]: 98%
- Population Pyknosed Nuclei (%) [5]: 7% and 5%
- Population Tubulin-Different-Phenotype (%) [5]: 3%
- Total Cell Count [5]: 509 and 284
- Population Apoptotic (%) [6]: 97% and 100%
- Population Fragmented Nuclei (%) [6]: 21% and 29%
- Population Healthy Nuclei (%) [6]: 68% and 65%
- Population Hoechst High Intensity Objects (%) [6]: 2% and 0%
- Population Membrane Permeable-Phenotype (%) [6]: 5% and 7%
- Population Mitochondria Different-Phenotype (%) [6]: 0% and 5%
- Population Mitotic Cells (%) [6]: 2% and 0%
- Population Normal (%) [6]: 97% and 99%
- Population Pyknosed Nuclei (%) [6]: 9% and 5%
- Population Tubulin-Different-Phenotype (%) [6]: 2% and 4%
- Total Cell Count [6]: 373 and 209
